Assay results: ChEMBL document CHEMBL1126156, “Multivariate analysis by the minimum spanning tree method of the structural determinants of diphenylethylenes and triphenylacrylonitriles implicated in estrogen receptor binding, protein kinase C activity, and MCF7 cell proliferation” (J Med Chem, 1992)

Columns and labels:
[1] = target: T1, Protein kinase C, PKC; classical (Rattus norvegicus) (UniProt P05696+P68403+P63319); test: The percent stimulation or inhibition of protein kinase C III activity was determined for phosphatidylserine (PS) and diolein(PS+DO) in the presence of [Ca2+]; format: protein assay; design: concentration or dose not given beside the values; conditions: values are per cent of control
Outline: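 Type III (α) PKC purified from rat brain soluble fraction, assayed with calf thymus H1 histone, 0.1 mM Ca2+, 5 mM magnesium acetate, 10 μM [32P]ATP, 2 μg/mL phosphatidylserine plus 0.2 μg/mL diolein. Compounds mostly at 10⁻⁴ M; activity expressed as percent of control.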

[2] = target: T1, Protein kinase C, PKC; classical (Rattus norvegicus); test: Percent stimulation or inhibition of protein kinase C III activity for phosphatidylserine (PS) in the presence of [Ca2+].; format: protein assay; design: concentration or dose not given beside the values; conditions: values are per cent of control
Outline: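 Purified type III (α) PKC from rat brain soluble fraction. Substrate calf thymus H1 histone with 0.1 mM Ca2+, 5 mM magnesium acetate, 10 μM [32P]ATP and 2 μg/mL phosphatidylserine, no diolein. Most compounds at 10⁻⁴ M, given as percent of control activity.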

MCF7S [3] = test: Agonistic activity in MCF-7 cell proliferation.; format: functional, Homo sapiens
Outline: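 MCF-7 cells grown in phenol red-free medium with 5% dextran-coated charcoal-treated serum, tested 10 pM to 1 μM. DNA content read after growth. Agonism expressed relative to the maximum response with E2 (=100%), whatever the concentration. EC50 (50% of maximum response) taken from two separate experiments.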

MCF7S [4] = test: Cytostatic activity against MCF-7 cell proliferation.; format: functional, Homo sapiens; design: concentration or dose not given beside the values
Outline: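 MCF-7 cells in phenol red-free charcoal-treated medium given 10⁻⁶ M E2 plus test compound (3–10 μM), 6 days of growth. DNA expressed as percent of E2-treated cells. IC30 is the concentration giving 30% inhibition. Percent inhibition taken at 10⁻⁵ M, or at 10⁻⁶ M in a second series. Means of two experiments.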

Rattus norvegicus = organism: Rattus norvegicus; test: Percent stimulation or inhibition of protein kinase C III activity for protamine sulfate in the presence of EGTA.; design: concentration or dose not given beside the values; conditions: values are per cent of control
Outline: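 Rat brain type III (α) PKC, purified, with protamine sulfate as substrate and 0.5 mM EGTA in place of Ca2+, phosphatidylserine and diolein; 5 mM magnesium acetate, 10 μM [32P]ATP. Most compounds at 10⁻⁴ M; percent of control activity.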

| SMILES | residual activity [1] | residual activity [2] | Agonism (MCF7S [3]) | Inhibition (MCF7S [4]) | residual activity (Rattus norvegicus) |
| --- | --- | --- | --- | --- | --- |
| CCN(CC)CCOc1ccc(C(C#N)=C(c2ccccc2)c2ccccc2)cc1 | 20% | 43% | 71% | 53% | 96% |
| N#CC(=C(c1ccc(O)cc1)c1ccc(O)cc1)c1ccc(O)cc1 | 32% | 38% | 85% | 39% | 33% |
| N#CC(=C(c1ccccc1)c1ccccc1)c1ccc(O)cc1 | 113% | 92% | 90% | 8% | 103% |
| Cc1ccc(C(C#N)=C(c2ccc(O)cc2)c2ccc(O)cc2)cc1 | 38% | 84% | 71% | 38% | 46% |
| N#CC(=C(c1ccc(O)cc1)c1ccc(O)cc1)c1ccccc1 | 42% | 94% | 62% | 30% | 50% |
| Cc1ccc(/C(=C(/C#N)c2ccccc2)c2ccc(O)cc2)cc1 | 95% | 107% | 55% | 38% | 77% |
| CCN(CC)CCOc1ccc(/C(=C(\C#N)c2ccccc2)c2ccc(O)cc2)cc1 | 1% | 10% | 12% | 89% | 88% |
| C[C@]12CC[C@@H]3c4ccc(O)cc4CC[C@H]3[C@@H]1CC[C@@H]2O [ESTRADIOL] | 89% | 77% | 100% | 25% | 99% |
| N#C/C(=C(/c1ccccc1)c1ccc(O)cc1)c1ccccc1 | 104% | 96% | 94% | 12% | 94% |
| N#C/C(=C(\c1ccccc1)c1ccc(O)cc1)c1ccc(O)cc1 | 91% | 97% | 100% | 30% | 68% |
| Cc1ccc(/C(=C(/C#N)c2ccc(O)cc2)c2ccc(O)cc2)cc1 | 80% | 113% | 69% | 35% | 90% |
| N#CC(=C(c1ccccc1)c1ccccc1)c1ccccc1 | 106% | 126% | 68% | 16% | 106% |
| CC(C)Oc1ccc(C(=C(C#N)c2ccccc2)c2ccc(OC(C)C)cc2)cc1 | 100% | 100% | 40% | 32% | 100% |
| COc1ccc(/C(=C(\C#N)c2ccccc2)c2ccc(O)cc2)cc1 | 100% | 100% | 26% | 36% | 100% |
| N#C/C(=C(/c1ccccc1)c1ccc(O)cc1)c1ccc(O)cc1 | 87% | 94% | 98% | 17% | 86% |
| CCN(CC)CCOc1ccc(C(=C(C#N)c2ccccc2)c2ccc(OCCN(CC)CC)cc2)cc1 | 10% | 20% | 62% | 94% | 101% |
| COc1ccc(C(=C(C#N)c2ccccc2)c2ccc(OC)cc2)cc1 | 100% | 98% | 34% | 8% | 92% |
| CCC(=C(c1ccc(O)cc1)c1ccc(OCCN(C)C)cc1)c1ccccc1 | 2% | 27% | 10% | 81% | 94% |
| CC(C)Oc1ccc(/C(=C(\C#N)c2ccccc2)c2ccc(O)cc2)cc1 | 101% | 138% | 33% | 61% | 86% |
